The results in this text go back to ChEMBL document CHEMBL1759890, “3,5-Disubstituted-indole-7-carboxamides: the discovery of a novel series of potent, selective inhibitors of IKK-β” (Bioorg Med Chem Lett, 2011).

The structures appear in SMILES notation. ≈ marks a conversion by molar mass, not a printed value.

For data set [1], the target named is T1, Inhibitor of nuclear factor kappa-B kinase subunit beta (Homo sapiens, UniProt O14920).
T1 sequence (O14920 whole entry): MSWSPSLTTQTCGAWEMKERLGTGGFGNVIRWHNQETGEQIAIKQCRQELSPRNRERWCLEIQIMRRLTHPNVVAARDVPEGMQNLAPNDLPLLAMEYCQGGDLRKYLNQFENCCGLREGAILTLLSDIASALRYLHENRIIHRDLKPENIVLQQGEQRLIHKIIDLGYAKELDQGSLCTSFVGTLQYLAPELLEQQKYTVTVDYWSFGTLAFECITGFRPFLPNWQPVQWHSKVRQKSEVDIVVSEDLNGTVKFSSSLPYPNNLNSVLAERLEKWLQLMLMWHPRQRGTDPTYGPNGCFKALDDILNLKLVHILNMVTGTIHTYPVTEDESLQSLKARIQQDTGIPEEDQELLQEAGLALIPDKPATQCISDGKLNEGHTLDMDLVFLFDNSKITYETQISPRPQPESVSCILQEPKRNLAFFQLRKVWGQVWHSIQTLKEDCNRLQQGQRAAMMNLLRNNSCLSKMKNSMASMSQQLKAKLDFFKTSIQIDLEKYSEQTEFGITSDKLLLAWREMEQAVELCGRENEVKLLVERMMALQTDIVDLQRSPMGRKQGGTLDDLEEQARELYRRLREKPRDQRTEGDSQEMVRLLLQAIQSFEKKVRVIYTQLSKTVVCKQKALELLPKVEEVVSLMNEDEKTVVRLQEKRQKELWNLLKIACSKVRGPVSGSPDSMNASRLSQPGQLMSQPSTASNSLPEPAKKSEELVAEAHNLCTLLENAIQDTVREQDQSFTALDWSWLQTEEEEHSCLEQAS
As to the kind of experiment: Inhibition of IKK-beta.

The target in data set [2] is T2, Inhibitor of nuclear factor kappa-B kinase subunit alpha (Homo sapiens, UniProt O15111).
T2 sequence (O15111 whole entry): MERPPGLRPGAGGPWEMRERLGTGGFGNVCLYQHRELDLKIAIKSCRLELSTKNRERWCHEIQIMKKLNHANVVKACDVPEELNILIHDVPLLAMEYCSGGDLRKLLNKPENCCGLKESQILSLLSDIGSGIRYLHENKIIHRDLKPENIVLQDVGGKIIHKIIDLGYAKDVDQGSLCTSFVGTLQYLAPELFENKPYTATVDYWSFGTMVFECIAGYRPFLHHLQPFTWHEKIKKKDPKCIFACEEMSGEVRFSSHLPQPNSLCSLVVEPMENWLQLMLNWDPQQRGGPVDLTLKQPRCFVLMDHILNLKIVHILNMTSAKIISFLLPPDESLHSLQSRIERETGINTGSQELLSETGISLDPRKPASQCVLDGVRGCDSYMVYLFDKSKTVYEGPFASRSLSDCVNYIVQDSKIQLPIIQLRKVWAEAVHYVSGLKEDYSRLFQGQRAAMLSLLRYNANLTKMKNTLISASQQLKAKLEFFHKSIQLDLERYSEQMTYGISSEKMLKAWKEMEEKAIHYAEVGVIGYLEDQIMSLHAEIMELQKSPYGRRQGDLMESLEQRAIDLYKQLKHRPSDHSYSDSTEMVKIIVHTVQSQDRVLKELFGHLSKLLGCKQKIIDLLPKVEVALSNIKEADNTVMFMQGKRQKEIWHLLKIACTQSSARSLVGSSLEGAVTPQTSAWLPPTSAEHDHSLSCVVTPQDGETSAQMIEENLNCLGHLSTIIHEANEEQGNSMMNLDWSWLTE
As to the kind of experiment: Inhibition of IKK-alpha. The method in brief: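 Done the same way as the IKK-β TR-FRET assay but with 6-His-tagged full-length IKK-α. Buffer is 50 mM HEPES, 10 mM MgCl₂, 1 mM CHAPS pH 7.4, 1 mM DTT, 0.01% w/v BSA. GST-IκBα substrate 25 nM final, ATP 1 μM final, DMSO below 5% final. Error about ±0.3 log units.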

A short description of data set [3]: Oral bioavailability in rat. The class given is ADME, organism-based. As to conditions: in vivo.
The target of data set [4] is T3, Serine/threonine-protein kinase TBK1 (Homo sapiens, UniProt Q9UHD2).
T3 sequence (Q9UHD2 whole entry): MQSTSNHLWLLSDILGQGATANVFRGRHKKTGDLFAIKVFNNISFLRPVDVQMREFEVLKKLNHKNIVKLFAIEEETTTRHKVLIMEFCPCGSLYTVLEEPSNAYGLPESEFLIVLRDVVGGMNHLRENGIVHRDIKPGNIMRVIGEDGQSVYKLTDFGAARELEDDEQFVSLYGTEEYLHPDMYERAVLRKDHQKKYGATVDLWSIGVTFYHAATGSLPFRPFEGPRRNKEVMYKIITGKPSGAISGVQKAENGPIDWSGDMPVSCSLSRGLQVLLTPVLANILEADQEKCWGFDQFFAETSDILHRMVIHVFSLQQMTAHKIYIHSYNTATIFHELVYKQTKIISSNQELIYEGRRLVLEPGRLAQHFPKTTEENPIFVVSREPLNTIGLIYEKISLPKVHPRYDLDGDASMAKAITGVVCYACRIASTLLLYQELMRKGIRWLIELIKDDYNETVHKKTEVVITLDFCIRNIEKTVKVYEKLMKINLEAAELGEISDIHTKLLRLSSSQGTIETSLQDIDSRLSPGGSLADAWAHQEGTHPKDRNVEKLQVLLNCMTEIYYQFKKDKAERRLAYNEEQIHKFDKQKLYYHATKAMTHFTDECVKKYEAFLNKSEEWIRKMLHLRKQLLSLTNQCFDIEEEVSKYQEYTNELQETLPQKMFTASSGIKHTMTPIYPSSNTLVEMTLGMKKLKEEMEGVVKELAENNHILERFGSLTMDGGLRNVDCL
As to the kind of experiment: Inhibition of TBK-1.

Data set [5] has as its target Macrophage colony-stimulating factor 1 receptor (Homo sapiens, UniProt P07333). As to the kind of experiment: Inhibition of c-FMS.
Data set [6] deals with Tyrosine-protein kinase BTK (Homo sapiens, UniProt Q06187). As to the kind of experiment: Inhibition of BTK.
Data set [7] deals with T4, Inhibitor of nuclear factor kappa-B kinase subunit epsilon (Homo sapiens, UniProt Q14164).
T4 sequence (Q14164 whole entry): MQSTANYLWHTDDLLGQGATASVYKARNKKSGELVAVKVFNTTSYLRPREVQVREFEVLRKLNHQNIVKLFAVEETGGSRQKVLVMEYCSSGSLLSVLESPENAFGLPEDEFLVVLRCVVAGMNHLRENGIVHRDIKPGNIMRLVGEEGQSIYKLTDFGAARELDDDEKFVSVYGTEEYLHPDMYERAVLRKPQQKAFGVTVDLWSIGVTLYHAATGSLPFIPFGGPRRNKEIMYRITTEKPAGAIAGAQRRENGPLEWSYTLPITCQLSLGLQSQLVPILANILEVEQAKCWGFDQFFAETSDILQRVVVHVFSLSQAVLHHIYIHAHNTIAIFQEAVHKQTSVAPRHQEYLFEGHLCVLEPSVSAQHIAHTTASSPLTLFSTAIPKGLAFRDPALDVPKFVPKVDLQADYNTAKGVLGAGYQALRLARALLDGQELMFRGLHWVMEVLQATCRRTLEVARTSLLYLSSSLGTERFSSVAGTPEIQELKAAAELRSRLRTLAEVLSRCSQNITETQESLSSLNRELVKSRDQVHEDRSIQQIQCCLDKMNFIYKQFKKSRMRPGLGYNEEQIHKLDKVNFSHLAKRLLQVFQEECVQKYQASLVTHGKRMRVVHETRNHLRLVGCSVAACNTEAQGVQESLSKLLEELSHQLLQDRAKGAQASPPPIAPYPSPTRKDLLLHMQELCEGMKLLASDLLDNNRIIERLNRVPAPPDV
As to the kind of experiment: Inhibition of IKK-epsilon.

In data set [8] the target is serum albumin (Homo sapiens, UniProt P02768). As to the kind of experiment: Binding affinity to human serum albumin. The note with it: read-out: PB. Type of data set: ADME.
Data set [9] has as its system PBMC. As to the kind of experiment: Antiinflammatory activity in human PBMC assessed as inhibition of LPS-induced TNF-alpha production. The class given is functional, cell-based. In outline:
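Human peripheral blood mononuclear cells stimulated with LPS. Read-out is inhibition of TNF-α production, reported as pIC50.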

Data set [10] can be described thus: Aqueous solubility of the compound. The class given is physicochemical.

serum albumin, sequence (P02768 whole entry): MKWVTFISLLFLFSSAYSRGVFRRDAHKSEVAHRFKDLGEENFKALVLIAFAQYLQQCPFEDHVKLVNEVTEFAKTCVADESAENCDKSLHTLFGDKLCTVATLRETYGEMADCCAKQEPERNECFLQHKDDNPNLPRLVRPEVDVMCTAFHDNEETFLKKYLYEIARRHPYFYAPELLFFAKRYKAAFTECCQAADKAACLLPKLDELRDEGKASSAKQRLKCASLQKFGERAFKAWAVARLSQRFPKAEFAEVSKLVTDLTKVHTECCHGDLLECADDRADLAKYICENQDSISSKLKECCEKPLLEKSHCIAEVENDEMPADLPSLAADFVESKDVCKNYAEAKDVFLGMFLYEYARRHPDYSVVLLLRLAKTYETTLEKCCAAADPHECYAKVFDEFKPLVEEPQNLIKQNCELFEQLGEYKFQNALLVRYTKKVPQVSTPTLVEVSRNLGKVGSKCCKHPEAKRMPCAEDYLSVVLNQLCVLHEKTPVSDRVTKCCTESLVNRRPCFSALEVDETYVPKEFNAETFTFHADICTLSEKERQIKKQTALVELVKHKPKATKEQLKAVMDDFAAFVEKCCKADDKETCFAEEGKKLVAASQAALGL
Macrophage colony-stimulating factor 1 receptor, sequence (P07333 whole entry): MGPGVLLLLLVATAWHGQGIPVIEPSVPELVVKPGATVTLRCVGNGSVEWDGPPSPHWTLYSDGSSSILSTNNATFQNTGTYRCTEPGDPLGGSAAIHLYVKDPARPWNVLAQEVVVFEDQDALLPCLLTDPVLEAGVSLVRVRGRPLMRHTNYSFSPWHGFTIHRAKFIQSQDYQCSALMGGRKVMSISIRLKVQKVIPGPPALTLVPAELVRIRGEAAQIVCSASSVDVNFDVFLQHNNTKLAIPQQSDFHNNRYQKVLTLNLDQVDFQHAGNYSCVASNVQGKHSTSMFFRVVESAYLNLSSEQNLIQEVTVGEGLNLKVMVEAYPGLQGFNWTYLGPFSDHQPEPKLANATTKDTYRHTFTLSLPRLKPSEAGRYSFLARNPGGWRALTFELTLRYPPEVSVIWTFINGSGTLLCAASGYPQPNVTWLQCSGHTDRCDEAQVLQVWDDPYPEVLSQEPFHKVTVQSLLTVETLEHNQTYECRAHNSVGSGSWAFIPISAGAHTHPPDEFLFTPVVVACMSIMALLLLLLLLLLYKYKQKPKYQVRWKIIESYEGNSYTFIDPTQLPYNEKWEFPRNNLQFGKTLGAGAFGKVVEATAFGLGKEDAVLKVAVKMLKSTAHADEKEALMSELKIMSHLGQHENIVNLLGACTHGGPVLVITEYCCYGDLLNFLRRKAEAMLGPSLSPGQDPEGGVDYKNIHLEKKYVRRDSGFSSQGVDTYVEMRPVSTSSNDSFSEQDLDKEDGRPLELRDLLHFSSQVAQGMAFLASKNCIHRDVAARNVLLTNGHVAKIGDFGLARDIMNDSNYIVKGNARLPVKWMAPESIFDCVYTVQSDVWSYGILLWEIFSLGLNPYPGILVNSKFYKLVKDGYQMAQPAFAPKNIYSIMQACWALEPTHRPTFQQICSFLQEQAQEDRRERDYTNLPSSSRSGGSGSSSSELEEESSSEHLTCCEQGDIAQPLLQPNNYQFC
Tyrosine-protein kinase BTK, sequence (Q06187 whole entry): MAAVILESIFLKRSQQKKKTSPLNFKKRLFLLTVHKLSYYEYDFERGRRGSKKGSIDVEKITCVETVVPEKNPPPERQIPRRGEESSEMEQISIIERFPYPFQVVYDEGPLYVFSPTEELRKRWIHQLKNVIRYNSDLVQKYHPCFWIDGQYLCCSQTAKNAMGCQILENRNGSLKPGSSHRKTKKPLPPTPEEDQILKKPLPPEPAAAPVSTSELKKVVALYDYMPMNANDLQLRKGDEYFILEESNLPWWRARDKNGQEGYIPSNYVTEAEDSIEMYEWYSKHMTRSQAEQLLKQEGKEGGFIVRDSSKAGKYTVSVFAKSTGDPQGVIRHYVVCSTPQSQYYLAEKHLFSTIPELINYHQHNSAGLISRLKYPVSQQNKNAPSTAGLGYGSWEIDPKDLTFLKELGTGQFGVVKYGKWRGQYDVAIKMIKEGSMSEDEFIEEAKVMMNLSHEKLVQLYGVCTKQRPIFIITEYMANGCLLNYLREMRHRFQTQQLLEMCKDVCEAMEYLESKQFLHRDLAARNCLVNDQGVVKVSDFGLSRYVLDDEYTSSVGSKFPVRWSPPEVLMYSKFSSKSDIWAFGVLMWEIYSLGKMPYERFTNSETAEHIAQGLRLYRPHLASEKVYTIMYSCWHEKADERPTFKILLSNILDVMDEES

For `NC(=O)c1cc(-c2ccccc2)cc2cc[nH]c12`, the IC50 (commonly the concentration that inhibits the measured activity by half) in [1] was 1580 nM; in data set [2] it was 10000 nM.
In the case of `NC(=O)c1cc(-c2cc3ccccc3o2)cc2cc[nH]c12`, the IC50 in data set [1] is 501 nM; in [2], 3980 nM.
In data set [1], `O=C(O)c1cc(-c2ccccc2)cc2cc[nH]c12` had an IC50 above 15800 nM.
Consider `NC(=O)c1cc(-c2ccccc2)cc2c(C3CCCNC3)c[nH]c12` (centres undefined), for which, in data set [3], the bioavailability (usually the share of a dose that reaches the circulation, judged against a reference dose that is usually intravenous) stood at 22%. The IC50 was above 3160 nM in data set [4]; 158 nM in data set [1]; 1580 nM in [5]; 1260 nM in [6]; above 3160 nM in data set [7]; 631 nM in data set [9]. In data set [2], this compound showed an IC50 of 1580 nM. Further, the fraction unbound in data set [8] was determined as 0.09. Also, the concentration in solution in [10] (solubility) came to 136 µg/mL (≈ 426 µM).
With `COc1ccncc1-c1cc(C(N)=O)c2[nH]ccc2c1`, the figures for the IC50 in data set [1] and in data set [2] were 1580 nM and 12600 nM, respectively.
In the same order, the values of `CC(C)S(=O)(=O)N1CCC(c2c[nH]c3c(C(N)=O)cc(-c4ccccc4)cc23)CC1` are 20 nM and 3160 nM.
For `NC(=O)c1cc(-c2cccc(CO)c2)cc2cc[nH]c12`, in that order: 2510 nM and 15800 nM.
In the same order, the values of `NC(=O)c1cc(-c2ccccc2)cc2c(C3CCNCC3)c[nH]c12` are 501 nM and 10000 nM.
In turn, `NC(=O)c1cc(Br)cc2c3c([nH]c12)CCCC3` had an IC50 in data set [1] of 2510 nM.
Consider `NC(=O)c1cc(-c2ccccc2Cl)cc2cc[nH]c12`, for which the concentration for half-maximal inhibition (IC50) in data set [1] is 6310 nM; in data set [2], above 15800 nM.
For `NC(=O)c1cc(-c2cncnc2)cc2cc[nH]c12`, in that order: 5010 nM and 15800 nM.
In the same order, the values of `N#Cc1cccc(-c2cc(C(N)=O)c3[nH]ccc3c2)c1` are 1580 nM and 10000 nM.
`CCc1ccc(-c2cc(C(N)=O)c(NC(N)=O)s2)cc1` had an IC50 in data set [1] of 7.94 nM.
In the case of `CCS(=O)(=O)N1CCC(c2c[nH]c3c(C(N)=O)cc(-c4ccccc4)cc23)CC1`, the values for the IC50 in data set [1] and in data set [2] were 25.1 nM and 2000 nM, respectively.
On to `NC(=O)c1cc(-c2cccc(Cl)c2)cc2cc[nH]c12`, for which the IC50 was 794 nM in [1] and 5010 nM in [2].
In the same order, the values of `NC(=O)c1cc(-c2ccc(Cl)cc2)cc2cc[nH]c12` are 316 nM and 6310 nM.
In the same order, the values of `NC(=O)c1cc(-c2ccc(CO)cc2)cc2cc[nH]c12` are 1260 nM and 15800 nM.
In the same order, the values of `NC(=O)c1cc(-c2ccccc2)cc2c(C3CCN(S(=O)(=O)c4ccc(Cl)cc4)CC3)c[nH]c12` are 398 nM and 7940 nM.
Compound `CN(C)C(=O)c1cc(-c2ccccc2)cc2cc[nH]c12` had an IC50 in data set [1] above 15800 nM.
Turning to `CS(=O)(=O)Nc1ccc(-c2cc(C(N)=O)c3[nH]ccc3c2)cc1`, the IC50 is 501 nM in data set [1] and 3980 nM in data set [2].
